# The sample as a whole holds a higher share of hits than the screen did.
# KDM4C inh = KDM4C (human) demethylase inhibition; AID 720574; GST-KDM4C 2-372, H3K9me3 peptide, LANCE TR-FRET; Q9H3R0; 0.15% of 96,000 active; inhibition, % at 12.5 µM;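 active = mean replicate inhibition above about 25%, with at least 55% of replicates also reaching it, limit read from the data, passing the limit was not always enough; inconclusive = only one of those two conditions met; inactive = neither condition met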
#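 reagent = H3K9me3 peptide substrate, Fe(II), 2-oxoglutarate | system = GST-tagged GASC-1 (JMJD2C) catalytic fragment, aa 2-372 | amount = enzyme final amount 10 nM | read-out = Fall in 671/618 emission ratio as inhibition | medium = HEPES buffer, pH 7.5, plus ascorbate | schedule = 30 min reaction, 60 min detection, RT | measured by = LANCE TR-FRET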
# T cruzi growth-1 = inhibitors of T. cruzi proliferation. inhibition, % at 8.34 µM. T. cruzi beta-gal in NIH3T3, GalScreen luminescence, 90 h. 5.9% of 77,000 active. AID 624255;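 active = mean inhibition above about 93%, with at least 55% of replicates each passing it, limit read from the data, passing the limit was not always enough; inconclusive = only one of those two conditions holds; inactive = neither condition holds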
# IDH1 mut inh = blocks human IDH1 R132H reductase activity; O75874; diaphorase/resazurin fluorescence, 60 min; inhibition, % at 10 µM; 0.18% of 70,000 active; AID 624101; in the data active = inhibition above about 34%; inconclusive = no clear call, values can overlap the other calls; inactive = below about 11%;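 also: 0% = DMSO and 100% = no enzyme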
# Target sequence (O75874 whole entry R132H): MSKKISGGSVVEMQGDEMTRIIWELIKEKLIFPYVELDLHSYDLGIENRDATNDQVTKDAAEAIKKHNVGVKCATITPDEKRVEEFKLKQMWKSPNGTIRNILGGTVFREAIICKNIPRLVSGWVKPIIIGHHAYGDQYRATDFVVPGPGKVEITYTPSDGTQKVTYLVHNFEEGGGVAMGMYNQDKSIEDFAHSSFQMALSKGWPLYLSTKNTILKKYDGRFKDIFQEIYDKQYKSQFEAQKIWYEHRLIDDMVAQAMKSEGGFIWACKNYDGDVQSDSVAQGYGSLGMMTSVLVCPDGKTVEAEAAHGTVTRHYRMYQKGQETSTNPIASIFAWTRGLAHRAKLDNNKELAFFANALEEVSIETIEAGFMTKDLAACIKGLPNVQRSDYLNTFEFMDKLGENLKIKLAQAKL
# T cruzi growth-2 = inhibitors of T. cruzi proliferation; shares compounds with T cruzi growth-1; T. cruzi beta-gal in NIH3T3, GalScreen luminescence, 90 h; inhibition, % at 8.35 µM; 72% of 5,600 active;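 active = mean replicate inhibition above about 95% and at least 55% of replicates individually reaching it, limit read from the data; inconclusive = only one of the two criteria is met; inactive = neither criterion is met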
# T cruzi growth-3 = Trypanosoma cruzi proliferation inhibition; T. cruzi beta-gal in NIH3T3, GalScreen luminescence, 90 h; shares compounds with T cruzi growth-1; 21% of 5,600 active; inhibition, % at 2.09 µM; AID 651740;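 active = mean inhibition above about 95%, with at least 55% of replicates also reaching it, limit read from the data; inconclusive = meets just one of the two conditions; inactive = meets neither condition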;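 also: plate controls were neutral control median for no effect and positive control median for full effect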
# 3T3 cytotox = kills mouse NIH/3T3 fibroblasts. shares compounds with T cruzi growth-1. NIH/3T3 viability, CellTiter-Glo ATP luminescence, 90 h. cytotoxicity (signal decrease), % at 8.35 µM. 14% of 5,600 active;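 active = mean signal decrease across replicates above about 35% based on untreated-well scatter, with enough replicates individually passing, limit read from the data; inconclusive = no rule stated though some were filed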;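 also: 0% = median of neutral control wells and 100% = median of positive control wells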
# NIH3T3 tox 2 = NIH/3T3 (mouse) viability loss; shares compounds with T cruzi growth-1; NIH/3T3 viability, CellTiter-Glo ATP luminescence, 90 h; inhibition, % at 24.9 µM; 56% of 5,600 active; AID 651744;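 active = mean loss of cell viability signal at or above a set limit, and enough replicates individually reaching it; inconclusive = meets only the mean limit or only the replicate share; inactive = meets neither condition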;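 also: 0% = median of neutral control wells and 100% = median of positive control wells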
# Numbers without * were called inactive; ? = inconclusive; . = no result given; + = active, no number.
SMILES,KDM4C inh,T cruzi growth-1,IDH1 mut inh,T cruzi growth-2,T cruzi growth-3,3T3 cytotox,NIH3T3 tox 2
Cc1ccc(S(=O)(=O)N(C)C[C@H]2OCCCC[C@H](C)Oc3ccc(NC(=O)C4CCCCC4)cc3C(=O)N([C@@H](C)CO)C[C@H]2C)cc1,-0.2,62.9,.,.,.,.,.
O=C(Nc1ccccc1)N1CCCCN2[C@H](CO)[C@H](c3ccc(-c4ccccc4)cc3)[C@@H]2C1,-0.3,112.5*,.,108.7*,31.5,-13.9,13.1
CC(C)C#Cc1ccc2c(c1)O[C@@H](CN(C)C(=O)c1cccc(F)c1)[C@H](C)CN([C@H](C)CO)S2(=O)=O,-2.8,102.9*,-0.3,102.5*,38.0,56.4*,62.7*
CC=Cc1ccc2n(c1=O)C[C@H]1[C@H](CO)[C@@H](C(=O)NCCC)N(CC3CCOCC3)[C@@H]21 (mixture of isomers),4.3,65.5,.,.,.,.,.
CC(C)C#Cc1ccc2c(c1)O[C@@H](CN(C)S(C)(=O)=O)[C@H](C)CN([C@@H](C)CO)S2(=O)=O,-3.4,60.1,-0.4,.,.,.,.
C[C@@H]1CN([C@H](C)CO)C(=O)c2cc(C#Cc3ccccn3)cnc2O[C@H]1CN(C)Cc1cncnc1,0.7,104.0*,0.2,106.7*,55.5,13.1,18.3
NCC[C@@H]1CC[C@@H](NS(=O)(=O)Cc2ccccc2)[C@H](CO)O1,-0.6,1.0,0.5,.,.,.,.
O=C(C1CC1)N1CCCCN2[C@H](C1)[C@H](c1ccc(C#CC3CC3)cc1)[C@@H]2CO,.,59.6,.,.,.,.,.
CC(C)C#Cc1ccc([C@H]2[C@H]3CN(S(=O)(=O)c4ccccc4)CC(=O)N3[C@H]2CO)cc1,0.8,.,.,.,.,.,.
C[C@H]1CN([C@@H](C)CO)S(=O)(=O)c2ccc(C3=CCCC3)cc2O[C@H]1CN(C)Cc1cccnc1,1.7,89.5,15.4,.,.,.,.
Cc1cccc(-c2ccc([C@H]3[C@@H](CO)N4CCCCN(S(=O)(=O)c5cn(C)cn5)C[C@@H]34)cc2)c1,-2.0,-39.5,.,.,.,.,.
CN(C)Cc1cn(CC[C@@H]2CC[C@H](N)[C@H](CO)O2)nn1,2.1,-12.2,0.7,.,.,.,.
C[C@@H]1CN([C@H](C)CO)S(=O)(=O)c2ccc(-c3ccccc3)cc2O[C@H]1CN(C)Cc1cccnc1,-2.5,91.9*,.,87.2,88.7,59.1*,100.9*
CO[C@@H]1CN(C)C(=O)c2ccc(NS(=O)(=O)c3cccc(F)c3)cc2OC[C@@H](C)NC[C@@H]1C,0.6,.,.,.,.,.,.
C[C@H]1CN([C@@H](C)CO)S(=O)(=O)c2ccc(-c3ccncc3)cc2O[C@@H]1CN(C)Cc1cncnc1,-0.6,108.2*,0.1,102.9*,94.4,-2.3,17.1
CCC(=O)N1CC(=O)N2[C@@H](CO)[C@@H](c3ccc(-c4ccc(C#N)cc4)cc3)[C@@H]2C1,0.2,.,.,.,.,.,.
COc1ccc(NC(=O)Nc2ccc3c(c2)C(=O)N([C@@H](C)CO)C[C@H](C)[C@H](CN(C)S(=O)(=O)c2ccc(C)cc2)OCCCC[C@H](C)O3)cc1,2.6,103.6*,0.2,111.3*,68.0,-8.7,-7.3
C[C@@H]1CCCCO[C@H](CN(C)C)[C@@H](C)CN([C@@H](C)CO)C(=O)c2cc(NC(=O)Cc3ccccc3)ccc2O1,-0.6,27.7,3.1,.,.,.,.
Cc1ccccc1S(=O)(=O)N1CCCCN2[C@@H](CO)[C@H](c3ccc(-c4cccnc4)cc3)[C@@H]2C1,?,101.8*,.,102.1*,71.1,29.7,38.2*
Cc1ccc(S(=O)(=O)Nc2ccc3c(c2)C(=O)N([C@H](C)CO)C[C@H](C)[C@@H](CN(C)S(=O)(=O)c2ccc(C)cc2)OCCCC[C@H](C)O3)cc1,0.3,98.1*,.,96.8*,54.2,74.6*,58.7*
O=C(NC1CCCC1)N1CCCCN2[C@H](CO)[C@H](c3ccc(-c4cncnc4)cc3)[C@@H]2C1,0.6,101.9*,.,19.9,0.3,11.0,9.8
O=C(Nc1cc(F)ccc1F)N1CCCCN2[C@H](C1)[C@H](c1ccc(-c3ccccc3)cc1)[C@@H]2CO,-0.8,99.2*,.,107.6*,60.5,29.9,20.0
Cc1ccccc1-c1ccc([C@@H]2[C@H]3CN(C(=O)c4cccnc4)CCCCN3[C@H]2CO)cc1,-0.9,49.2,.,.,.,.,.
C[C@H](CO)N1C[C@H](C)[C@@H](CN(C)C(=O)C2CCCCC2)Oc2cc(C#CCN(C)C)ccc2S1(=O)=O,0.5,.,.,.,.,.,.
C[C@H](CO)N1C[C@H](C)[C@@H](CN(C)Cc2cccnc2)Oc2cc(-c3ccccc3F)ccc2S1(=O)=O,2.9,95.0,-0.3,.,.,.,.
SMILES,KDM4C inh,T cruzi growth-1,IDH1 mut inh,T cruzi growth-2,T cruzi growth-3,3T3 cytotox,NIH3T3 tox 2
O=C(C1CCC1)N1CCCCN2[C@H](CO)[C@H](c3ccc(C#CC4CCCC4)cc3)[C@H]2C1,.,101.1*,.,103.6*,94.9,22.2,103.3*
N#C[C@H]1[C@@H](c2ccc(-c3ccccc3)cc2)[C@@H](CO)N1C(=O)Cc1ccccc1,-0.1,49.4,.,.,.,.,.
CO[C@H]1CN(C)C(=O)c2ccc(NS(=O)(=O)C3CCCCC3)cc2OC[C@H](C)NC[C@@H]1C,0.1,.,.,.,.,.,.
CN1C(=O)c2cc(NC(=O)c3ccno3)ccc2OC[C@H]2O[C@@H](CC(=O)NCC3CC3)CC[C@@H]21,-2.2,11.5,.,.,.,.,.
C[C@H]1CN([C@@H](C)CO)S(=O)(=O)c2ccc(C#Cc3ccccc3)cc2O[C@H]1CN(C)CC1CC1,-2.5,117.1*,-0.1,102.8*,52.0,33.7,105.4*
Cc1cccc(S(=O)(=O)N2CCCCN3[C@H](CO)[C@@H](c4ccc(-c5ccccc5)cc4)[C@H]3C2)c1,.,58.4,.,.,.,.,.
C[C@H](O)C#Cc1ccc2c(c1)O[C@@H](CN(C)Cc1cccnc1)[C@@H](C)CN([C@H](C)CO)S2(=O)=O,.,43.8,6.0,.,.,.,.
O=C(C[C@H]1C=C[C@@H](NC(=O)CC2CC2)[C@@H](CO)O1)NCc1ccc(-c2ccccc2)cc1,-0.3,.,.,.,.,.,.
COc1ccc(NC(=O)CS(=O)(=O)c2ccc3ccccc3c2)cc1,.,.,0.6,.,.,.,.
Cc1ccc(S(=O)(=O)N2[C@@H]3CNC[C@H]2C3c2ccc(-c3cccc(C#N)c3)cc2)cc1 (stereo partly specified),1.9,.,.,.,.,.,.
C[C@H]1CN([C@@H](C)CO)C(=O)c2cc(NC(=O)Cc3cn(C)c4ccccc34)ccc2O[C@H]1CN(C)S(=O)(=O)c1ccccc1,.,79.5,-40.1,.,.,.,.
Cc1ccc2oc(-c3ccc(NC(=O)Cn4c(=O)oc5ccccc54)cc3)nc2c1,.,.,1.5,.,.,.,.
CN1c2ccc(Br)cc2[C@@H]2[C@@H](CCN2S(=O)(=O)c2ccc(F)cc2)[C@H]1CO,-0.2,47.4,.,.,.,.,.
O=C(COc1ccccc1Cl)Nc1ccc(C(=O)Nc2ccccc2C(=O)O)cc1,.,.,0.0,.,.,.,.
CCCC#Cc1cnc2c(c1)C(=O)N([C@H](C)CO)C[C@H](C)[C@@H](CN(C)C(=O)Nc1ccccc1F)O2,5.3,24.9,.,.,.,.,.

# Screens (PubChem BioAssay)
